According to PubChem BioAssay:
Calls of active or inactive are those of the source.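 Rule for the calls, unless noted: active = inhibition above 20% together with a positive visual image hit; inconclusive = visual image hit but inhibition not above 20%; inactive = no visual image hit.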

Assays:
[1] = inhibitors of TNFa-induced NFkB p65 translocation, primary screen, imaging, HUVEC, MLSMR starter and 10KST1 sets (AID 438); details: HUVEC TNFa-induced p65 nuclear translocation; cell count: measured here: nuclei count (cytotoxicity indicator), at 2.08 µM; inhibition: at 2 µM, stronger effect = higher value, 0% TNFa-plus-vehicle, 100% no-TNFa wells;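 note: compound added about 3h40 before a 20 min TNFalpha stimulation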;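 for inhibition: signal is the nuclear over cytoplasmic p65 intensity ratio per well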
[2] = inhibitors of mutant huntingtin aggregation, primary screen, imaging, exon1htt(103Q)mCFP cells, high-content imaging (AID 483;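 active = visual image review flags a hit and inhibition of aggregation exceeds 20%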;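 note: compound exposure lasted 3 days before fixation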;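 for nuclei count: percent of the per-plate median nuclei count of sample wells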); details: exon1htt(103Q)mCFP cell line, aggregate imaging, at 2 µM; inhibition of aggregation: stronger effect = higher value; nuclei count: measured here: cell count, toxicity
[3] = inhibitors of E-selectin induction by TNFa, primary screen, imaging, HUVEC, immunofluorescence, MLSMR starter and 10KST1 sets (AID 487;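 active = visually confirmed hit in the image check and inhibition above 20%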;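 for inhibition: signal is fraction of cell area covered by stained E-selectin grains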;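 for nuclei count: 100% = median nuclei count of all wells on the same plate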); details: HUVEC TNFalpha-induced E-selectin immunofluorescence imaging, at 2 µM; inhibition: stronger effect = higher value; nuclei count: measured here: cell number, toxicity
[4] = molecular target: Voltage-gated potassium channel subunit beta-2 (Rattus norvegicus) (UniProt P62483); assay: KvBeta enzyme negative modulators, primary screen, biochemical, NADPH fluorescence (AID 622;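 active = fluorescence slope higher than the sample average by over 3 SD, cut at about -0.22 in these data, passing the limit was not always enough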;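 note: slope of raw intensity against log time taken from 70 to 1610 s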); details: recombinant KvBeta, 4-cyanobenzaldehyde reduction, at 10 µM, stronger effect = higher value
[5] = molecular target: Voltage-gated potassium channel subunit beta-2 (Rattus norvegicus) (UniProt P62483); assay: KvBeta positive modulators, primary screen, biochemical, NADPH fluorescence (AID 623;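 active = NADPH fluorescence slope more negative than the mean of all samples by about 3 SD, 99.7% confidence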;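 note: fluorescence intensity change per second fitted from 20 to 320 s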); details: Recombinant KvBeta, NADPH fluorescence decrease slope, 10 min; at 10 µM; stronger effect = lower value
[6] = molecular target: Alpha-2C adrenergic receptor (Homo sapiens) (UniProt P18825); assay: modulators of alpha2C/GIRK thallium flux, primary screen, cell-based, HEK293 alpha2C/GIRK1/2 (AID 624;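 active = fluorescence slope after compound addition differing from the mean of all screened samples at 99.7% confidence, in either direction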;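 note: slope of fluorescence ratio to pre-addition baseline per second over 15 to 24 s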); details: thallium flux BTC fluorescence, at 10 µM, actives lie on both sides
[7] = inhibitors of larval lipid processing in zebrafish, primary screen, whole organism, PED6 fluorescence, gall bladder and intestine (AID 686;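 active = a full or partial loss of lipid-probe fluorescence in the fish gall bladder, intestine or both, judged by eye; inactive = no fluorescence loss, or compound toxic to the fish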;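 note: larvae 5 to 7 days old with five fish per well; signal comes from phospholipase A2 cleavage of quenched PED6 carried via bile; overnight exposure to compound and PED6 before scoring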); details: Zebrafish larvae PED6 lipid processing, fluorescence scoring; screened at 20 µM (by protocol)
How it was run: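 Test system – live zebrafish larvae aged 5-7 days, whole organism · Buffer or medium – E3 fish medium · Reagent – quenched phospholipase substrate PED6, 100 nM final, ingested by larvae · Doses – 20 µM single dose · Incubation – overnight compound and PED6 incubation · Technique – visual fluorescence microscopy scoring of gall bladder, gut · Read-out basis – visual per-well fluorescence inhibition score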

[8] = inhibitors of Sendai virus-induced IRF3 signaling, primary screen, TLR/RLR signaling modifier project, cell-based, Sendai virus stimulus, luciferase, 10K MLSCN set (AID 602276;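 active = inhibition at or above 50% at 10 µM; inactive = inhibition below 50%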;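 note: firefly luciferase from ISG56 promoter only with Renilla not read in this screen; 0% = Sendai virus plus DMSO and 100% = medium plus DMSO without virus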); details: HEK293 RL24 IRF3 luciferase reporter, at 10 µM, stronger effect = higher value
[9] = inhibitors of poly I:C-induced TLR3 signaling, primary screen, cell-based, poly I:C stimulus, luciferase, 10K MLSCN set (AID 602277;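 active = inhibition of the reporter signal at or above 50%; inactive = inhibition below 50%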); details: HEK293-TLR3 RL24 IRF3 luciferase reporter, at 10 µM, stronger effect = higher value

Chain of Voltage-gated potassium channel subunit beta-2 (Rattus norvegicus) (P62483 whole entry, looked up): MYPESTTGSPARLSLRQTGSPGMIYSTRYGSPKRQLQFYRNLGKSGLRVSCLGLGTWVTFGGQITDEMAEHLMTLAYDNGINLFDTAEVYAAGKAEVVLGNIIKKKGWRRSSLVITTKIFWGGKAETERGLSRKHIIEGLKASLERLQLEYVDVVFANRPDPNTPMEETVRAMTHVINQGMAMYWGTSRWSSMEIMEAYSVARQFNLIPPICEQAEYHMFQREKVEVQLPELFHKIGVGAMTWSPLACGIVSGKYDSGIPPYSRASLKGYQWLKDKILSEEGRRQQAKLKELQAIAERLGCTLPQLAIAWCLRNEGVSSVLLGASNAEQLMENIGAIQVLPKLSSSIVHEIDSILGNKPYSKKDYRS
Chain of Alpha-2C adrenergic receptor (Homo sapiens) (P18825 whole entry, looked up): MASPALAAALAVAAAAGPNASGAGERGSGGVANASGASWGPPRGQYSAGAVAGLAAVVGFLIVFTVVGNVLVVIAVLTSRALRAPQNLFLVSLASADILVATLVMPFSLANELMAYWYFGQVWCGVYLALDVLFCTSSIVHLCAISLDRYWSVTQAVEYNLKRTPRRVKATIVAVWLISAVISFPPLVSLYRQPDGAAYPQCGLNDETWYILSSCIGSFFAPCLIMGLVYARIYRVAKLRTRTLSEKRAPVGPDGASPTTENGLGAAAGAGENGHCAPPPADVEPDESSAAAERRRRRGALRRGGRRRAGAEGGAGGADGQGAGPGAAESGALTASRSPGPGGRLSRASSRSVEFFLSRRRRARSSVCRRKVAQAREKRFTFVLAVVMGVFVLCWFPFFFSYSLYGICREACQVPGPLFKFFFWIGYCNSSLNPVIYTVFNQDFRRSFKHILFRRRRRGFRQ

Structure (SMILES)	cell count [1]	inhibition [1]	inhibition of aggregation [2]	nuclei count [2] [%]	inhibition [3]	nuclei count [3] [%]	fluorescence slope [4]	NADPH fluorescence slope [5]	slope [6]	outcome [7]	inhibition [8]	inhibition [9]
COc1cc2cc(C(c3nnnn3C3CCCC3)N3CCCCCC3)c(=O)[nH]c2cc1OC (centres undefined)	477	-13.3% (inactive)	22.5% (inactive)	75	40.8% (inactive)	73.4	-0.351 (inactive)	-7.3e-05 (inactive)	0.00516 (inactive)	inactive	17% (inactive)	20.8% (inactive)
Cn1c(=O)c2c(nc(N3CCN(c4ccccc4)CC3)n2CCCc2ccccc2)n(C)c1=O	702	1.4% (inactive)	-15.2% (inactive)	99.1	20.4% (inactive)	96.5	-0.339 (inactive)	-3.2e-05 (inactive)	0.00552 (inactive)	inactive	10.7% (inactive)	-10.5% (inactive)
CCCC(=O)Nc1ccc(C(=O)O)cc1NC(=O)CCC	442	-4.3% (inactive)	-9.3% (inactive)	104	39.4% (inactive)	89.9	-0.441 (inactive)	-5e-05 (inactive)	0.00422 (inactive)	inactive	12.9% (inactive)	15.5% (inactive)
Cc1cc(C(=O)COC(=O)c2n[nH]c3ccccc23)c(C)n1C	377	2.6% (inactive)	-0.6% (inactive)	86.6	12.4% (inactive)	96.7	-0.445 (inactive)	-1.8e-05 (inactive)	0.00398 (inactive)	inactive	5.43% (inactive)	-24.2% (inactive)
COc1ccc(Cl)c(N2CCN(CCCNC(=O)Nc3ccc(C)cc3)CC2)c1	320	2.4% (inactive)	-10.7% (inactive)	98.8	16% (inactive)	108	-0.479 (inactive)	-5.7e-05 (inactive)	0.0037 (inactive)	inactive	2.1% (inactive)	-5.24% (inactive)
O=C(CN1CCN(c2ccc(F)cc2)CC1)OCc1ccccc1	662	11.1% (inactive)	-6.3% (inactive)	102	5.8% (inactive)	118	-0.356 (inactive)	-6.7e-05 (inactive)	0.00472 (inactive)	inactive	6.81% (inactive)	6.58% (inactive)
Cc1ccc2cc(C(c3nnnn3C3CCCC3)N3CCN(c4ccc(F)cc4)CC3)c(=O)[nH]c2c1 (centres undefined)	586	7.2% (inactive)	-4.3% (inactive)	99.8	-31.9% (inactive)	130	-0.372 (inactive)	-4.7e-05 (inactive)	0.00624 (inactive)	inactive; toxic	23.2% (inactive)	34.2% (inactive)
Cc1cnc(C(=O)Nc2ccccc2-n2cccc2)cn1	426	6% (inactive)	-9.1% (inactive)	107	-157% (inactive)	115	-0.379 (inactive)	-5.7e-05 (inactive)	0.00535 (inactive)	inactive	-12.6% (inactive)	0.535% (inactive)
COCCCn1c(=N)c(C(=O)NCC2CCCO2)cc2c(=O)n3cccc(C)c3nc21 (centres undefined)	587	-8.8% (inactive)	-3.1% (inactive)	78.6	28.1% (inactive)	67.6	-0.0296 (active)	-1.3e-05 (inactive)	0.00471 (inactive)	inactive	11.6% (inactive)	21% (inactive)
Cn1c(CN2CCCCC2)nc2cc(NC(=O)c3ccccc3)ccc21	435	-0.8% (inactive)	3.4% (inactive)	85.3	2.3% (inactive)	92.4	-0.438 (inactive)	-9.5e-07 (inactive)	0.00451 (inactive)	inactive	-17.4% (inactive)	98.6% (active)
COc1ccc(OC)c(NS(=O)(=O)Cc2ccccc2)c1	356	6.3% (inactive)	-14.8% (inactive)	110	-73.7% (inactive)	120	-0.424 (inactive)	-1.8e-05 (inactive)	0.00242 (inactive)	inactive	13.9% (inactive)	16.5% (inactive)
Cc1c(CNCc2cccs2)c(C(=O)O)c(C)n1Cc1ccccc1	451	5.5% (inactive)	3.1% (inactive)	115	-30.9% (inactive)	101	-0.454 (inactive)	-7.6e-05 (inactive)	0.00618 (inactive)	inactive	18.8% (inactive)	17% (inactive)
O=S(=O)(c1cccc2c(S(=O)(=O)N3CCCC3)cccc12)N1CCCC1	250	-13.4% (inactive)	-7.2% (inactive)	118	-17.4% (inactive)	88.6	-0.355 (inactive)	6.6e-06 (inactive)	0.00452 (inactive)	inactive	18.2% (inactive)	21.9% (inactive)
O=C(O)C1CCCCC1C(=O)Nc1ccccn1 (centres undefined)	475	-7.1% (inactive)	-2.7% (inactive)	109	18.5% (inactive)	83.2	-0.445 (inactive)	-5e-05 (inactive)	0.00502 (inactive)	inactive	7.72% (inactive)	0.963% (inactive)
COc1ccc(NC(=O)CSc2nc(C)cc(C(F)(F)F)n2)cc1	648	-3.3% (inactive)	8.8% (inactive)	95.3	-1% (inactive)	92.8	-0.418 (inactive)	-2.1e-05 (inactive)	0.00507 (inactive)	inactive	14.9% (inactive)	18.5% (inactive)
Cc1ccc(S(=O)(=O)N2CCN(C(=O)CSc3nc4ccccc4c(=O)[nH]3)CC2)c(C)c1	541	-30.9% (inactive)	-12.7% (inactive)	113	-13.1% (inactive)	130	-0.331 (inactive)	1.8e-05 (inactive)	0.00493 (inactive)	inactive	8.86% (inactive)	4.21% (inactive)
COc1ccc(OC)c(Nc2nc(-c3cccs3)cs2)c1	333	1.5% (inactive)	-9.1% (inactive)	104	-35.5% (inactive)	110	-0.444 (inactive)	-6e-05 (inactive)	0.00343 (inactive)	active; weak signal in gallbladder and intestine	7.1% (inactive)	-5.46% (inactive)
Cc1ccc(F)cc1NC(=O)C1CCCN(c2ncccn2)C1 (centres undefined)	692	-7.8% (inactive)	-34.5% (inactive)	117	-56.9% (inactive)	118	-0.357 (inactive)	-1.9e-05 (inactive)	0.00523 (inactive)	inactive	7.51% (inactive)	9.04% (inactive)
Cc1ccc(Cn2c(SCC(N)=O)nc3c2c(=O)n(C)c(=O)n3C)cc1	582	-6.2% (inactive)	19.4% (inactive)	88	29.5% (inactive)	72.3	-0.333 (inactive)	1e-05 (inactive)	0.00505 (inactive)	inactive	0.352% (inactive)	2.84% (inactive)
Cc1cccc(NC(=O)CC2CCC2)c1	362	-4.1% (inactive)	3% (inactive)	97.1	40.7% (inactive)	71.8	-0.435 (inactive)	-2.3e-05 (inactive)	0.00515 (inactive)	inactive	3.07% (inactive)	-0.215% (inactive)
Cc1nnc(SCC(=O)NCc2ccc3c(c2)OCO3)s1	418	3.1% (inactive)	-12% (inactive)	101	-57% (inactive)	106	-0.468 (inactive)	-4.3e-05 (inactive)	0.00565 (inactive)	inactive	5.5% (inactive)	11.6% (inactive)
CCN(CC)C(c1ccc(C)cc1)c1nnnn1C1CCCCC1 (centres undefined)	438	-6.7% (inactive)	37.1% (inactive)	85.4	60% (inactive)	88.2	-0.399 (inactive)	-6.9e-05 (inactive)	0.00367 (inactive)	inactive	16.7% (inactive)	25.8% (inactive)
CCOC(=O)c1c2n(c3ccc(O)cc13)CCCCC2	571	7.1% (inactive)	-7.5% (inactive)	107	-113% (inactive)	110	-0.413 (inactive)	-3.4e-05 (inactive)	0.00489 (inactive)	inactive	-6.81% (inactive)	1.43% (inactive)
CCCN1CCN(C(=O)Cn2cccc2C(=O)c2ccccc2)CC1	568	5.4% (inactive)	-4.9% (inactive)	109	-0.1% (inactive)	108	-0.405 (inactive)	-5.8e-05 (inactive)	0.00424 (inactive)	inactive	7.77% (inactive)	11.7% (inactive)
COC(=O)c1[nH]c2ccc(C)cc2c1NC(=O)CN1CCCC(C)(C)C1	422	7.3% (inactive)	-2.1% (inactive)	101	-330% (inactive)	107	-0.37 (inactive)	-2.6e-05 (inactive)	0.00452 (inactive)	inactive	8.28% (inactive)	18% (inactive)
Cc1cc(C)c(NC2=NCC(=O)N2C2CCCCC2)c(C)c1	638	-2.2% (inactive)	5.3% (inactive)	122	-32.7% (inactive)	114	-0.389 (inactive)	1.7e-05 (inactive)	0.00607 (inactive)	inactive	-0.88% (inactive)	-0.177% (inactive)
CC(=O)N1CN(C2CCCC2)Cc2c1sc1c2CCCC1	793	-14% (inactive)	11.7% (inactive)	99.2	26.2% (inactive)	90.6	-0.433 (inactive)	-1.9e-07 (inactive)	0.00682 (inactive)	inactive	5.21% (inactive)	20% (inactive)
